Test results from ChEMBL document CHEMBL1134836, “Design, synthesis, and biological evaluation of a series of lavendustin A analogues that inhibit EGFR and Syk tyrosine kinases, as well as tubulin polymerization” (J Med Chem, 2001).

Legend:
[1] = target: Epidermal growth factor receptor (Mus musculus, UniProt Q01279); experiment: Inhibition of epidermal growth factor receptor phosphorylation in BaF3 mouse lymphoid cells.; type: cell-based
In short: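 BaF3/EGFR cells serum-starved 24 h, then about 10^7 cells/mL treated 2 h at 37 °C with inhibitor at 3-5 concentrations. Chilled 20 min, then given EGF 100 ng/mL for 7 min on ice. Lysates precipitated on concanavalin A beads, run on SDS/PAGE, and immunoblotted with antiphosphotyrosine using ECL detection.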

[2] = system: MDA-MB-435; experiment: In vitro cytotoxicity against human breast MDA-MB-435 cells.; type: functional
[3] = system: MCF-10A; experiment: Inhibition of DNA synthesis in MCF-10A cells.; type: functional, cell-based; details: Homo sapiens
In short: (§1)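 Cells seeded at 10^5/well and grown 24 h at 37 °C, then given inhibitor in DMSO at 3-5 concentrations, 3-4 wells each, for 48 h. [3H]thymidine pulse for 2 h. TCA-precipitated label solubilized in perchloric acid and counted.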

[4] = system: CCRF-CEM; experiment: Cytotoxic effect on human leukemia CCRF-CEM cells; type: functional
[5] = system: OVCAR-3; experiment: In vitro cytotoxicity against human ovarian OVCAR-3 cells.; type: functional
[6] = system: UACC-62; experiment: In vitro cytotoxicity against human melanoma UACC-62 cells.; type: functional
[7] = system: MCF7; experiment: Inhibition of DNA synthesis in MCF-7 cells.; type: functional, cell-based; details: Homo sapiens; in short: as §1
[8] = system: Cancer cell lines; experiment: Mean graph mid point (MGM) for growth inhibition of all human cancer cell lines successfully tested; type: functional
[9] = system: SN12C; experiment: In vitro cytotoxicity against human renal SN12C cells.; type: functional
[10] = system: HOP-62; experiment: In vitro cytotoxicity against human lung HOP-62 cells.; type: functional
[11] = target: Tubulin beta chain (Bos taurus, UniProt Q6B856); experiment: Inhibition of bovine tubulin polymerization
Chain of Tubulin beta chain (Q6B856 whole entry): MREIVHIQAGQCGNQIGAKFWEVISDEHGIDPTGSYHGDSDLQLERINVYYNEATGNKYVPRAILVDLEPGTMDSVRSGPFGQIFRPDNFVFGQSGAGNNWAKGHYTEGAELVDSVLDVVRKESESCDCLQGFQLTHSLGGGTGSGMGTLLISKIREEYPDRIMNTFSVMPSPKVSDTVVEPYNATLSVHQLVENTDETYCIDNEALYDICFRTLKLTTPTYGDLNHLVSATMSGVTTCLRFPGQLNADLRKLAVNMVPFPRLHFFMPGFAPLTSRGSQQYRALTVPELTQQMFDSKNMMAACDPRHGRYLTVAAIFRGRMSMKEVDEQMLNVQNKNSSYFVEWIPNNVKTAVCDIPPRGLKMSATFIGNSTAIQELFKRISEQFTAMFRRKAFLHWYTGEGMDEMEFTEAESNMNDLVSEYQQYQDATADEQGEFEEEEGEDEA
In short: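 Electrophoretically homogeneous bovine brain tubulin. Polymerization followed spectrophotometrically with a temperature jump from 2-4 °C to 30 °C.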

[12] = system: SF-539; experiment: In vitro cytotoxicity against human CNS SF-539 cells.; type: functional
[13] = target: Tyrosine-protein kinase SYK (Homo sapiens, UniProt P43405); experiment: In vitro inhibition of Syk protein tyrosine kinase; type: functional
In short: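 Full-length GST-Syk from baculovirus-infected Sf9 cell lysates, held on glutathione-agarose. Stopped with 10 mM EDTA, beads washed, read by scintillation counting. IC50 determined graphically against DMSO control.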

[14] = system: DU-145; experiment: In vitro cytotoxicity against human prostate DU-145 cells.; type: functional
[15] = system: HCT-116; experiment: In vitro cytotoxicity against human colon HCT116 cell culture.; type: functional
[16] = target: Tubulin beta chain (Bos taurus) (UniProt Q6B856); experiment: Percentage inhibition of binding of [3H]colchicine to tubulin at 50 uM
Chain of Tubulin beta chain (Bos taurus) (Q6B856 whole entry): as above

[17] = system: cancer cell lines (55); experiment: Mean graph midpoint (MGM) for growth inhibition of all human cancer cell lines (55); type: functional
[18] = target: Tubulin beta chain (Bos taurus) (UniProt Q6B856); details: 5 uM

Chain of Epidermal growth factor receptor (Q01279 whole entry): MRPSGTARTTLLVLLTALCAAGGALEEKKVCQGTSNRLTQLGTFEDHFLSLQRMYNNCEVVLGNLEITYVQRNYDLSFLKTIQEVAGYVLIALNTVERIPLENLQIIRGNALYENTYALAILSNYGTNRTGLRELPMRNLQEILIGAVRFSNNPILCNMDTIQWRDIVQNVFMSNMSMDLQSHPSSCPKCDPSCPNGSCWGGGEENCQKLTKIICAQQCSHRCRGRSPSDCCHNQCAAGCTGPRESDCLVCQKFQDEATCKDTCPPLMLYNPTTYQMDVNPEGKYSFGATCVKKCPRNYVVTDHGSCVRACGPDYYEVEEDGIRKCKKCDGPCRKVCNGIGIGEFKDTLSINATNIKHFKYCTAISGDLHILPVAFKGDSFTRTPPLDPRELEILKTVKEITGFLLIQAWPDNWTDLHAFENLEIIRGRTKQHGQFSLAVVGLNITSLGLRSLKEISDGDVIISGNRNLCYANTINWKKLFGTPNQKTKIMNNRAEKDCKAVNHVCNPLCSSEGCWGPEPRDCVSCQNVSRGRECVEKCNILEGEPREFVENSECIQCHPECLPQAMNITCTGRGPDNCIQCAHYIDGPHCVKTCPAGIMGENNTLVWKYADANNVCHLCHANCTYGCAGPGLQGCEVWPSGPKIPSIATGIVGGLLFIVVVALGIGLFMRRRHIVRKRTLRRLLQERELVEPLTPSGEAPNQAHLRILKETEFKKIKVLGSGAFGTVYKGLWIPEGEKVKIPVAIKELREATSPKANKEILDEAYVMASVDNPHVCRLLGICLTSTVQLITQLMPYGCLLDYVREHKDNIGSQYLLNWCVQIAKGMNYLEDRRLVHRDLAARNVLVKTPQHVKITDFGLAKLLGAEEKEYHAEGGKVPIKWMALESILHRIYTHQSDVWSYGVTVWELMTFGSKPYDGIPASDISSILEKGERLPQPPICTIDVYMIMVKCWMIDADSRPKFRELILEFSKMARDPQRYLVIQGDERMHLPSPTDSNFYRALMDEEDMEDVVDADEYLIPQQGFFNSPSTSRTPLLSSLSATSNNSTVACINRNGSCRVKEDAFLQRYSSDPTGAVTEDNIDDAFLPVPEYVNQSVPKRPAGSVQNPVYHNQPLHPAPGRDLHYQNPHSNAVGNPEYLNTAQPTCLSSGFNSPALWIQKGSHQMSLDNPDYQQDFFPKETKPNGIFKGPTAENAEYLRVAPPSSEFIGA

IC50 [1] [µM]	IC50 [7] [µM]	IC50 [11] [µM]	IC50 [13] [µM]	Inhibition [16] [%]	Inhibition [18] [%]	Compound	GI50 [2] [µM]	IC50 [3] [µM]	GI50 [4] [µM]	GI50 [5] [µM]	GI50 [6] [µM]	MGM [8] [µM]	GI50 [9] [µM]	GI50 [10] [µM]	GI50 [12] [µM]	GI50 [14] [µM]	GI50 [15] [µM]	MGM [17] [µM]
10	9	3.6	5			O=C(NCCc1ccccc1)c1cc(NCc2cc(O)ccc2O)ccc1O	19	11	2.7	7.7	14	14.8	18	20	17	16	18	
> 50	14	2.1	1.5	34		O=C(NCCN1CCOCC1)c1cc(NCc2cc(O)ccc2O)ccc1O	13	16	1.8	87	17	19.5	22		19	17	20	
4	10	5.3	8			O=C(NC1CCc2ccccc2C1)c1cc(NCc2cc(O)ccc2O)ccc1O (stereo unspecified)	9.2	6	1.4	7.9	14	11.2	18	17	2.7	17	16	
14	11	3.6		45		CCCCCCNC(=O)c1cc(NCc2cc(O)ccc2O)ccc1O	15	14	0.56	4	12	8.7	6.1	19	2.3	15	17	
> 200	3	4.9	5			O=C(NCCc1ccccc1)c1ccc(NCc2cc(O)ccc2O)cc1	5.1	7	0.59	2.7	9.4	6.4	7.4	13	8.5	14	7.4	
	> 50	> 40				CC(C)CCCC(C)[C@H]1CC[C@H]2[C@@H]3CCC4C[C@@H](NC(=O)c5cc(NCc6cc(O)ccc6O)ccc5O)CC[C@]4(C)[C@H]3CC[C@]12C (stereo partly specified)												>100
1	2	5	28			O=C(NCCCc1ccccc1)c1cc(NCc2cc(O)ccc2O)ccc1O	18	2	2.4	6.5	14	13.2	15	22	16	8.4	24	
> 100	16		18			O=C(NCc1ccccc1)c1ccc(NCc2cc(O)ccc2O)cc1	12	34	2.7	6.8	12	8.8	9.7	20	9.7	15	10	
500	5	6.9	> 100			O=C(NCCc1ccccc1)c1cccc(NCc2cc(O)ccc2O)c1	15	6	4.4	2.8	13	12.1	13	3.8	15	17	16	
15	11	3.6				O=C(NCCc1ccccn1)c1cc(NCc2cc(O)ccc2O)ccc1O	13	7	1	17	17	16	19	20	29	17	17	
300	16	4.5	5			O=C(NCCc1ccc(O)cc1)c1cc(NCc2cc(O)ccc2O)ccc1O	23	15		62	18	20.4	19	2.5	2.5	17	16	
> 100	14	4.2	50			COc1ccc(CCNC(=O)c2cc(NCc3cc(O)ccc3O)ccc2O)cc1	16	11	3.2	5.5	14	15.4	72	12	16	21	23	
33	0.4	5.7	35			O=C(NCCCc1ccccc1)c1ccc(NCc2cc(O)ccc2O)cc1	5.8	3	0.83	3	7.9	5.3	3.2	16	3.4	13	6.4	
35	7	4.2	45			O=C(NCCc1ccc(Br)cc1)c1cc(NCc2cc(O)ccc2O)ccc1O	10	6		4.2	8.6	7.6	6.3	18	15.8	16	7.6	
46	13	3.2	25			O=C(NCCc1ccc(Cl)cc1)c1cc(NCc2cc(O)ccc2O)ccc1O	20	9	1.6	5.9	13	10	9.8	17	8.4	16	15	
35	1	> 40	50			CCCCCCCCCCCCNC(=O)c1cc(NCc2cc(O)ccc2O)ccc1O	3.2	3	0.34	1.9	3.2	2.7	2.6	3.8	20	11	2.1	
4	12	4	5	38		O=C(NCCc1ccc(F)cc1)c1cc(NCc2cc(O)ccc2O)ccc1O	13	10	0.29	11	7.8	0.35	7.7	12	9.2	18	9.2	
					98	COc1ccc(/C=C\c2cc(OC)c(OC)c(OC)c2)cc1O												
8	17	3.2	25			O=C(NCc1ccccc1)c1cc(NCc2cc(O)ccc2O)ccc1O	30	17	3.2	21	15	15.5	12	23	21	16	17	
